# Assay outcomes from PubChem BioAssay.
# Yeast life ext: extends the lifespan of yeast. inhibition of the nicotinamide effect, % at 10 µM. S. cerevisiae growth with nicotinamide, OD615; deaD strain in restrictive glucose medium. 130,000 compounds, 0.68% hits;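 active means inhibition above a set limit, placed 3 SD over the median of all compounds, cut at about 26% in these data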;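 further: 0% = nicotinamide-treated wells and 100% = cells grown without nicotinamide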
#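 Test system – modified budding yeast, DeaD strain · Compound – single dose 10 µM compound, 0.25% DMSO · Times – culture preincubation 4 h, compound exposure 48 h, both 30 °C · Detection – optical density (absorbance) at 615 nm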
# BB579 growth dn: yeast BB579 growth reduction in restrictive medium | S. cerevisiae BB579 growth, OD615, 48 h | inhibition, % at 10 µM | 140,000 compounds, 0.51% hits | AID 804;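 active means inhibition above a set limit, 3 SD over the mean compound inhibition, cut at about 44% in these data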
#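 System: Saccharomyces cerevisiae DeaD strain BB579, replicative lifespan model yeast. Buffer or medium: restrictive glucose-based CSMM-D medium. Doses: one dose, 10 µM compound with 0.25% DMSO. Timing: 4 h preincubation and 48 h exposure at 30 °C. Detection: turbidity as optical density at 615 nm. Benchmarks: amphotericin B 10 µg/mL, positive.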
# INS promoter inh: TRM-6 insulin promoter activity inhibition; AID 1273; TRM-6 cells, insulin promoter-eGFP reporter, imaging; reporter expression induced with tamoxifen; inhibition, % at 2 µM; 130,000 compounds, 0.9% hits;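 active means inhibition above the mean plus 3 SD, with well images judged a real hit on visual review, cut at about 60% in these data, passing the limit was not always enough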
# Measles CPE: protection of cells from measles virus; Measles virus-infected cells, CPE protection, absorbance; protection (pct of control), % at 4 µM; 140,000 compounds, 1.5% hits; in the data active means protection mostly above about 24%, no sharp cut-off; inactive means mostly below about 26%
# RAM network inh: blocks the yeast RAM network; 190,000 compounds, 1.8% hits; inhibition, % at 50 µM; S. cerevisiae dse1pr::URA3 reporter, 5-FOA growth OD615, 2 d; analog-sensitive cbk1-as2 kinase mutant strain;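 active means inhibition above a set limit, 3 SD over mean compound inhibition, cut at about 8.4% in these data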;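 further: 0% = DMSO-only wells with no growth and 100% = 10 µM 1-NA-PP1 full growth; inhibition rescues growth on 5-FOA so higher OD means more RAM inhibition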
# Mdm2 ligase inh: Mdm2 E3 ligase (human) inhibition | Q00987 | cell-based MDM2 ubiquitination luciferase reporter, 2 h; 0 = plate control, 100 = twice control, blank-subtracted | signal enhancement, % at 5 µM | 210,000 compounds, 0.11% hits | AID 1230;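 active means signal enhancement of 30% or more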;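 further: luminescence tracks abundance of the self-degrading MDM2-luciferase fusion protein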
# Target sequence (Q00987 whole entry, looked up, the tested form may be a part): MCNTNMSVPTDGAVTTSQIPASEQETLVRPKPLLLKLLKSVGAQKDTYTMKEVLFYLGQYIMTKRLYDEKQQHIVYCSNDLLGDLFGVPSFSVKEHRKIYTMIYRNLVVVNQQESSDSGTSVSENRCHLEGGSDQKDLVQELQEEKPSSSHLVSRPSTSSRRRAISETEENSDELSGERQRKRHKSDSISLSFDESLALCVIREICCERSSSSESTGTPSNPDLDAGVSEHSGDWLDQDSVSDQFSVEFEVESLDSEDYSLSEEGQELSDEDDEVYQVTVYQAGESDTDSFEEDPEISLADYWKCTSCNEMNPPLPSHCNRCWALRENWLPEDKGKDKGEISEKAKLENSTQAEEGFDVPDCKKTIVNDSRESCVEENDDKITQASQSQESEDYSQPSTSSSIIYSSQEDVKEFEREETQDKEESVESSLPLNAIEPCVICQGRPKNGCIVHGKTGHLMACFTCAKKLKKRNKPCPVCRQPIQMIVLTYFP
#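 Buffer or medium: Cells held in DMEM | Assay system: Stable mammalian line carrying autodegrading MDM2–luciferase fusion reporter | Quantity: 2000 cells/well | Times: 4 h settle plus 2 h compound, 37 °C | Doses: One concentration, 5 µM, with 0.2% DMSO | Technique: Luminescence with SteadyLite reagent, 15 min at room temperature | Benchmarks: Plate controls and plate blanks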
# Starred values were filed as active, the others as inactive; x = no result shown. In the library only some 4% were active in any assay of this set; here they are far more common.
SMILES,Yeast life ext,BB579 growth dn,INS promoter inh,Measles CPE,RAM network inh,Mdm2 ligase inh
COc1ccc(/C=C/C(=O)c2ccc3c4c(cccc24)CC3)cc1,-2.5,-5.6,x,7.4,8.8*,0.6
O=C(O)c1ccnc(Cl)c1,0.8,-11.1,26.9,25.0*,1.2,9.2
c1ccc2nc3ccccc3nc2c1,-8.3,59.6*,-68.2,10.2,-0.1,-1.5
Cc1ccc(NC(=O)c2cc(-c3cccs3)on2)cc1C,x,x,x,x,4.7,-13.6
CCC(C)(c1nnnn1-c1c(C)cccc1C)N(N=O)c1ccccc1Cl (stereo not given),-5.8,-22.4,x,4.6,3.5,-6.2
COc1ccc(-c2nc3c(c(SCC(=O)N4CCOCC4)n2)COC(C)(C)C3)cc1,-4.8,-11.8,60.7*,0.6,1.8,-19.4
CCCNC(=O)CSc1nnc(-c2ccco2)n1C,-17.2,8.8,x,3.3,1.2,11.9
CCc1nnc(NC(=O)CSc2nc(C3CCCCC3)nc3ccccc23)s1,6.6,-67.2,33.3,17.6,10.1*,-22.9
CN1C(=O)C2(N=c3ccccc3=N2)c2ccccc21,-34.8,57.2*,-23.1,4.3,0.9,-7.0
COC(=O)c1ccccc1NC(=O)C1CCN(C(=O)c2ccc(OC)cc2)CC1,-30.9,-5.2,-22.7,16.0,1.4,-6.5
CCOC(=O)N1CCC(NC(=O)C2CCN(S(=O)(=O)N3CCC(C)CC3)CC2)CC1,-4.6,-22.2,x,8.4,-0.7,-1.2
O=C(CCn1cnc(-c2ccccc2)c1-c1ccccc1)N/N=C/c1ccccc1O,-3.0,-15.7,0.0,5.2,2.5,-5.2
COc1cc(-c2nnc(COC(=O)c3c4c(nc5ccccc35)CCCC4)o2)cc(OC)c1OC,-5.7,-20.3,-36.7,10.1,-0.1,-6.7
O=C(CNC(=S)N(Cc1ccccc1)Cc1cccnc1)NC1CCCC1,0.3,-2.1,40.0,28.2*,0.4,-8.6
O=C(Nc1ccc(Cl)cc1)/C(=C/c1cccc(O)c1)c1nc2ccccc2s1,-3.4,-28.1,-2.6,3.2,8.5*,0.3
O=C(COc1ccccc1C(=O)O)Nc1ccc(SC(F)F)cc1,x,x,x,x,0.6,x
COc1ccc(C2C(C(C)=O)=C(C)N=c3s/c(=C\c4ccco4)c(=O)n32)c(OC)c1 (stereo not given),-5.0,-38.9,x,2.9,3.3,-4.2
O=C(OCC(=O)N1CCc2ccccc21)c1ccc(Cl)nc1,-26.5,-11.9,45.7,3.6,2.8,-9.1
O=C1NCC2=C1C(c1ccc(Br)cc1)Nc1ccccc1N2 (stereo not given),91.9*,-48.3,x,22.9,-0.3,8.5
O=C(O)C1CCC(Cn2c(SCc3cc(=O)n4cc(Cl)ccc4n3)nc3ccsc3c2=O)CC1 (stereo not given),x,x,50.0,x,9.2*,-8.3
c1ccc(Cn2nnc(CNc3ccccc3)c2-c2c(CNc3ccccc3)nnn2Cc2ccccc2)cc1,x,x,x,x,x,9.3
O=c1c2ccccc2nnn1Cc1ccccn1,-9.3,13.0,x,63.0*,0.0,-11.0
CC(C)CCNC(=O)Cc1c(C(=O)O)[nH]c2ccc(Cl)cc12,-4.9,-23.4,-277.8,45.5*,4.3,-19.3
O=C(N/N=C/c1ccc([N+](=O)[O-])cc1)c1[nH]ncc1Br,x,x,x,x,3.9,-21.4
CCOC(=O)/C(=N\Nc1ccc(Cl)cc1)c1csc(Nc2ccccc2)n1,-17.5,-52.8,x,4.5,4.0,1.8
SMILES,Yeast life ext,BB579 growth dn,INS promoter inh,Measles CPE,RAM network inh,Mdm2 ligase inh
N=c1oc2ccc3ccccc3c2cc1C(N)=S,x,x,x,x,-0.4,4.3
CCCn1c(/N=C/c2ccc3c(c2)OCO3)nc2ccccc21,-3.0,-20.8,-16.1,32.0*,0.0,-8.1
O=CN(/C=C1\Sc2ccccc2C1=O)Cc1ccccc1,48.0*,-25.9,-17.1,5.6,0.0,-12.8
COc1ccc(CNCCNC(=O)c2cccs2)c(OC)c1OC,x,x,x,x,0.4,-3.0
Cc1cc(N2CCN(C)CC2)nc2ccc(NC(=S)N3CCC4(CC3)OCCO4)cc12,x,x,x,x,1.5,-12.6
COC(=O)CSc1nc2ccc(NC(=O)c3ccccc3C(=O)N3CCOCC3)cc2s1,-5.3,-31.9,x,22.2,9.1*,-12.7
CCS(=O)(=O)c1ccc(C(=O)Nc2ccccc2)c(Cl)c1Cl,9.8,-32.1,x,89.2*,0.8,-15.7
COc1ccc(-c2c(C#N)c(C)nc3c2C(=O)c2ccccc2-3)cc1,-9.3,-49.6,89.5*,6.8,3.9,-11.3
CC(C)CCn1c(CN2CCN(Cc3ccccc3)CC2)nc2c1c(=O)[nH]c(=O)n2C,-9.8,-27.4,x,40.8*,-1.6,-20.4
CCOC(=O)/C(=N\Nc1ccc(OC)cc1)c1csc(Nc2ccccc2)n1,-3.8,-15.3,40.0,24.6,10.9*,-4.8
Cc1cc(NS(=O)(=O)c2ccc(NC(=O)CCN3C(=O)c4ccccc4C3=O)cc2)no1,-12.1,-28.1,-16.2,1.3,1.9,-8.2
O=C(Nc1cc2cccc([N+](=O)[O-])c2oc1=O)c1cccs1,x,x,x,x,3.2,-12.4
O=C(COC(=O)CC1c2ccccc2CCN1S(=O)(=O)c1ccc(F)cc1)Nc1ccccc1 (stereo not given),2.4,5.3,-14.7,5.2,8.6*,27.0
CC(C)(C)n1nnnc1C(c1cccs1)N(Cc1ccccc1)Cc1ccco1 (stereo not given),1.6,-17.5,-41.9,11.4,9.6*,-17.0
O=C(/C=C(\O)c1ccc(Cl)cc1)C(=O)NNC(=O)C(O)(c1ccccc1)c1ccccc1,62.5*,-31.6,18.4,18.4,-0.5,0.7
COc1ccc2[nH]c3c(N4CC(C)OC(C)C4)ncnc3c2c1 (stereo not given),-20.8,-26.7,18.5,15.8,3.1,35.4*
CCN1C(=O)/C(=C/c2ccc(OC)c(OC)c2)N=C1SCC(=O)NCc1ccco1,-2.9,-35.1,26.7,2.5,1.9,-0.3
Cc1ccc(-c2cc(C(=O)N/N=C/c3c(C)nn(C)c3C)c3ccccc3n2)c(C)c1,-6.7,-60.0,0.0,17.8,2.4,-16.8
Cc1cccc(-c2nc(C#N)c(NC3CCCCC3)o2)c1,-8.1,-23.6,-5.9,43.1*,0.0,-4.3
CC(C)=CC(=O)NCc1c(Cl)cccc1-n1cccc1,2.2,-12.1,33.3,1.9,2.4,-5.8
Cc1ccc(C)c(NC(=O)C(Sc2nnc(-c3cccs3)o2)c2ccccc2)c1 (stereo not given),-5.2,-10.8,x,9.0,0.8,50.1*
CC(C)(C)[C@H]1C=C(C(=O)Nc2ccccc2)O[C@@H](OCc2ccc(CO)cc2)C1,x,x,x,x,10.0*,x
COc1ccc(NC(=O)c2nc3ccccc3s2)cc1,-5.6,-22.4,-33.3,12.0,2.3,-60.6
COC(=O)c1ccccc1NC(=O)C/C(C)=N/NC(=O)CC#N,x,x,71.4*,x,1.4,-2.2
CCN(CC)S(=O)(=O)c1ccc(C(=O)C(C#N)c2ccccn2)cc1 (stereo not given),-10.1,-63.4,72.7*,1.7,1.4,-6.4
N#CCSCC(=O)Nc1ccc(F)cc1,-4.1,1.6,-493.3,53.7*,0.8,1.6
